From ChEMBL document CHEMBL1154183, “Structure-based optimization of potent and selective inhibitors of the tyrosine kinase erythropoietin producing human hepatocellular carcinoma receptor B4 (EphB4)” (J Med Chem, 2009)

Assays:
[1] = target: Mitogen-activated protein kinase 9 (Homo sapiens) (UniProt P45984); test: Inhibition of JNK2 assessed as remaining enzyme activity at 1 uM relative to DMSO
Outline: (§1)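 Dundee kinase panel, radiometric: [γ-33P]ATP (800 cpm/pmol) at 5, 20 or 50 μM, at or below each kinase's ATP Km; 10 mM magnesium acetate; robotic, room temperature, 30 min. Reactions started with MgATP, stopped with orthophosphoric acid, spotted onto P81 filters. Inhibitor tested at a single concentration; mean % activity of duplicates relative to DMSO control.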

[2] = target: Ephrin type-A receptor 8 (Homo sapiens, UniProt P29322); test: Inhibition of EphA8 by [gamma33-P]ATP based assay
[3] = target: Ribosomal protein S6 kinase alpha-2 (Homo sapiens) (UniProt Q15349); test: Binding affinity to RSK3 kinase domain 2 C-terminal assessed as percentage of kinase remaining bound to the bead at 1 uM by T7 phage display based binding assay
[4] = target: Ephrin type-B receptor 1 (Homo sapiens, UniProt P54762); test: Inhibition of EphB1 by [gamma33-P]ATP based assay
Outline: (§2)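 Radiometric [γ-33P]ATP kinase assay against Eph kinases, following a protocol similar to the Mg-acetate/MgATP filter-binding method.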

[5] = target: Ephrin type-A receptor 5 (Homo sapiens, UniProt P54756); test: Inhibition of EphA5 by [gamma33-P]ATP based assay; outline: as §2
[6] = target: Serine/threonine-protein kinase STK11 (Homo sapiens) (UniProt Q15831); test: Inhibition of LKB1 assessed as remaining enzyme activity at 1 uM relative to DMSO; outline: as §1
[7] = target: Platelet-derived growth factor receptor beta (Homo sapiens) (UniProt P09619); test: Binding affinity to PDGFRB assessed as percentage of kinase remaining bound to the bead at 1 uM by T7 phage display based binding assay
Outline: (§3)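 Competition binding assay run by a contract lab. Each kinase was expressed as a fusion to T7 phage, full-length for small kinases and catalytic domain for large ones. Phage were mixed with an immobilized known kinase inhibitor on streptavidin magnetic beads and with test compound at a single 1 μM. Kinase/phage still bound to the beads was quantified by qPCR and expressed as % of DMSO control.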

[8] = target: Ephrin type-B receptor 3 (Homo sapiens, UniProt P54753); test: Inhibition of EphB3 by [gamma33-P]ATP based assay; outline: as §2
[9] = target: Ephrin type-B receptor 2 (Homo sapiens, UniProt P29323); test: Inhibition of EphB2 by [gamma33-P]ATP based assay; outline: as §2
[10] = target: Casein kinase I isoform alpha (Homo sapiens) (UniProt P48729); test: Inhibition of CK1 assessed as remaining enzyme activity at 1 uM relative to DMSO
Outline: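 Radiometric kinase assay run robotically at room temperature for 30 min, linear in time and enzyme. Conditions: 10 mM magnesium acetate, [γ-33P]ATP (800 cpm/pmol) at 5, 20 or 50 μM per kinase, at or below its ATP Km. Started with MgATP and stopped with orthophosphoric acid, then spotted on P81 filters. Reported as mean % activity of duplicates versus DMSO controls.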

[11] = target: Serine/threonine-protein kinase 3 (Homo sapiens) (UniProt Q13188); test: Inhibition of MST2 assessed as remaining enzyme activity at 1 uM relative to DMSO
Outline: (§4)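 Radiometric kinase assay run robotically at room temperature for 30 min. Contained 10 mM magnesium acetate and [γ-33P]ATP (800 cpm/pmol) at 5, 20 or 50 μM, chosen per kinase to be at or below its ATP Km. Reactions were started with MgATP, stopped with orthophosphoric acid and spotted onto P81 filters. Result is mean % activity of duplicates at one inhibitor concentration versus DMSO control.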

[12] = target: Tyrosine-protein kinase Blk (Homo sapiens) (UniProt P51451); test: Binding affinity to BLK assessed as percentage of kinase remaining bound to the bead at 1 uM by T7 phage display based binding assay; outline: as §3
[13] = target: Ephrin type-A receptor 7 (Homo sapiens, UniProt Q15375); test: Inhibition of EphA7 by [gamma33-P]ATP based assay; outline: as §2
[14] = target: Myosin light chain kinase, smooth muscle (Homo sapiens) (UniProt Q15746); test: Inhibition of SmMLCK assessed as remaining enzyme activity at 3 uM relative to DMSO
[15] = target: Dual specificity tyrosine-phosphorylation-regulated kinase 2 (Homo sapiens) (UniProt Q92630); test: Inhibition of DYRK2 assessed as remaining enzyme activity at 3 uM relative to DMSO; outline: as §1
[16] = target: RAC-alpha serine/threonine-protein kinase (Homo sapiens) (UniProt P31749); test: Inhibition of PKBalpha assessed as remaining enzyme activity at 3 uM relative to DMSO; outline: as §4
[17] = target: Insulin receptor-related protein (Homo sapiens) (UniProt P14616); test: Inhibition of IRR assessed as remaining enzyme activity at 3 uM relative to DMSO; outline: as §1
[18] = target: Mitogen-activated protein kinase 1 (Homo sapiens) (UniProt P28482); test: Inhibition of ERK2 assessed as remaining enzyme activity at 3 uM relative to DMSO; outline: as §1
[19] = target: Mitogen-activated protein kinase kinase kinase kinase 2 (Homo sapiens) (UniProt Q12851); test: Inhibition of GCK assessed as remaining enzyme activity at 3 uM relative to DMSO; outline: as §1
[20] = target: Protein kinase C alpha type (Homo sapiens) (UniProt P17252); test: Inhibition of PKCalpha assessed as remaining enzyme activity at 3 uM relative to DMSO
[21] = target: Serine/threonine-protein kinase BRSK2 (Homo sapiens) (UniProt Q8IWQ3); test: Inhibition of BRSK2 assessed as remaining enzyme activity at 3 uM relative to DMSO
Outline: (§5)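 Panel assay run robotically at room temperature for 30 min with 10 mM magnesium acetate and [γ-33P]ATP (800 cpm/pmol) at 5, 20 or 50 μM, chosen per kinase to be at or below its ATP Km. Reactions were started with MgATP, stopped with orthophosphoric acid and spotted on P81 filters. Activity is the mean of duplicates at a single inhibitor concentration, as % of DMSO control.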

[22] = target: Insulin-like growth factor 1 receptor (Homo sapiens) (UniProt P08069); test: Inhibition of IGF-1R assessed as remaining enzyme activity at 3 uM relative to DMSO; outline: as §1
[23] = Inhibition of CK2 assessed as remaining enzyme activity at 3 uM relative to DMSO; outline: as §1
[24] = target: Serine/threonine-protein kinase N2 (Homo sapiens) (UniProt Q16513); test: Inhibition of PRK2 assessed as remaining enzyme activity at 3 uM relative to DMSO
[25] = target: Mitogen-activated protein kinase 9 (Homo sapiens) (UniProt P45984); test: Inhibition of JNK2 assessed as remaining enzyme activity at 3 uM relative to DMSO; outline: as §1
[26] = target: Mitogen-activated protein kinase 8 (Homo sapiens) (UniProt P45983); test: Inhibition of JNK1 assessed as remaining enzyme activity at 3 uM relative to DMSO; outline: as §1
[27] = target: MAP kinase-activated protein kinase 2 (Homo sapiens) (UniProt P49137); test: Inhibition of MAPKAPK2 assessed as remaining enzyme activity at 3 uM relative to DMSO; outline: as §4
[28] = Inhibition of Aurora assessed as remaining enzyme activity at 3 uM relative to DMSO; outline: as §5

Chain of Mitogen-activated protein kinase 9 (Homo sapiens) (P45984 whole entry, looked up): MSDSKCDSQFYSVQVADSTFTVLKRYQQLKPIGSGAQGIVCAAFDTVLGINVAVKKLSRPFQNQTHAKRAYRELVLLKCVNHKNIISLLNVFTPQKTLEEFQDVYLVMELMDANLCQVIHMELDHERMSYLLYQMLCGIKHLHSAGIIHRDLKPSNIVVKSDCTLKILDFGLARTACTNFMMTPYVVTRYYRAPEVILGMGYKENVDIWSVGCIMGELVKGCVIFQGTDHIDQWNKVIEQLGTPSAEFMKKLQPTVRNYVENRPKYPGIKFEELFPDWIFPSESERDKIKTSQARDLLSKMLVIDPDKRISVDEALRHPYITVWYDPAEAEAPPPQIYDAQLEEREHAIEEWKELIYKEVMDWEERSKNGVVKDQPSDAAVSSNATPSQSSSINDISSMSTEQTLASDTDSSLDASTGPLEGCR
Chain of MAP kinase-activated protein kinase 2 (Homo sapiens) (P49137 whole entry, looked up): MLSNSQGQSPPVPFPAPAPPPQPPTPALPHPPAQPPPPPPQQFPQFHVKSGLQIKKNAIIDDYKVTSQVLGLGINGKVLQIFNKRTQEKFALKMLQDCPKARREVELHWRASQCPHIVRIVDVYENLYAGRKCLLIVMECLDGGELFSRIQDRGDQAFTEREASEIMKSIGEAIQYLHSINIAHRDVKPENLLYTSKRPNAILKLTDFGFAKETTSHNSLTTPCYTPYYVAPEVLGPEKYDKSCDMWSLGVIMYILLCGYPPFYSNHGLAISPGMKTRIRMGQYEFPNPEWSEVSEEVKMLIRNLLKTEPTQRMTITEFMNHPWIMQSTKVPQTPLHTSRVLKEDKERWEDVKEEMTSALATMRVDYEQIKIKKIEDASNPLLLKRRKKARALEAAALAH
Chain of Serine/threonine-protein kinase STK11 (Homo sapiens) (Q15831 whole entry): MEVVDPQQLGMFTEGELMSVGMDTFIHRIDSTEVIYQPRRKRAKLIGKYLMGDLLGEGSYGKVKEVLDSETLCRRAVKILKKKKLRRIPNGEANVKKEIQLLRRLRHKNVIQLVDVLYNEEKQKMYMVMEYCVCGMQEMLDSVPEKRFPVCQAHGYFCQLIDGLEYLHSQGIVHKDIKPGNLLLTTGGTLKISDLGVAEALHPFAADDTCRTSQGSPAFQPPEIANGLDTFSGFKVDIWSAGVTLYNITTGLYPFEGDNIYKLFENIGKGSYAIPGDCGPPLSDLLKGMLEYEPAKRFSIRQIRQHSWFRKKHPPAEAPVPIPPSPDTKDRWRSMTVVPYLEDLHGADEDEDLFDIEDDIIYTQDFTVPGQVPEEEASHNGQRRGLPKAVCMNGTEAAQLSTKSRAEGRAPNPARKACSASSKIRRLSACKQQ
Chain of Ephrin type-A receptor 5 (P54756 whole entry): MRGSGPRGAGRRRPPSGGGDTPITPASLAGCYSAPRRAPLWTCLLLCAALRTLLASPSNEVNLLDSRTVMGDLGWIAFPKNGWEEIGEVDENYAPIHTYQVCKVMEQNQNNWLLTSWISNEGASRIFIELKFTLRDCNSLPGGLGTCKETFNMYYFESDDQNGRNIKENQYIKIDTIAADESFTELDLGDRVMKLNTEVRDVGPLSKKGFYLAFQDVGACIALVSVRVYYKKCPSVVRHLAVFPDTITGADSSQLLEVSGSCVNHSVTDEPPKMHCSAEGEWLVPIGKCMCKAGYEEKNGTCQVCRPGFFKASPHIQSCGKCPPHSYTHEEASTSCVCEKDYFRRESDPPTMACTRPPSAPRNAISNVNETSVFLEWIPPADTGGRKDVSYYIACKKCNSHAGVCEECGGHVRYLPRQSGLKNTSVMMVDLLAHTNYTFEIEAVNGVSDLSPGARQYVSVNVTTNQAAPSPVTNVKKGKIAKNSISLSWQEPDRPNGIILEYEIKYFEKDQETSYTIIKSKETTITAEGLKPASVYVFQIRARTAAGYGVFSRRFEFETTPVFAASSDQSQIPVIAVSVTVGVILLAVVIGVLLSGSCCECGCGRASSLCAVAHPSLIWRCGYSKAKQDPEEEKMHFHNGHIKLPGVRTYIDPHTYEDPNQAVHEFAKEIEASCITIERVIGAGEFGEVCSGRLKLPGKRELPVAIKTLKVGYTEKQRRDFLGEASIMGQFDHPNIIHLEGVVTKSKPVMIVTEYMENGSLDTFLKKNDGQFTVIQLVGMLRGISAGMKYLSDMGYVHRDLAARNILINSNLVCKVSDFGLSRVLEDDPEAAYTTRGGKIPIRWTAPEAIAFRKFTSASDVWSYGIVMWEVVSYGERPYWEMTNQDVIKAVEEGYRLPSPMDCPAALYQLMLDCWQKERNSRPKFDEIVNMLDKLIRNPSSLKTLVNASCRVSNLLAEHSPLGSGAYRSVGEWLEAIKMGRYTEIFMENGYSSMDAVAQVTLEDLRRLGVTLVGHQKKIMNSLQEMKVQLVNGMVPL
Chain of Ephrin type-B receptor 3 (P54753 whole entry): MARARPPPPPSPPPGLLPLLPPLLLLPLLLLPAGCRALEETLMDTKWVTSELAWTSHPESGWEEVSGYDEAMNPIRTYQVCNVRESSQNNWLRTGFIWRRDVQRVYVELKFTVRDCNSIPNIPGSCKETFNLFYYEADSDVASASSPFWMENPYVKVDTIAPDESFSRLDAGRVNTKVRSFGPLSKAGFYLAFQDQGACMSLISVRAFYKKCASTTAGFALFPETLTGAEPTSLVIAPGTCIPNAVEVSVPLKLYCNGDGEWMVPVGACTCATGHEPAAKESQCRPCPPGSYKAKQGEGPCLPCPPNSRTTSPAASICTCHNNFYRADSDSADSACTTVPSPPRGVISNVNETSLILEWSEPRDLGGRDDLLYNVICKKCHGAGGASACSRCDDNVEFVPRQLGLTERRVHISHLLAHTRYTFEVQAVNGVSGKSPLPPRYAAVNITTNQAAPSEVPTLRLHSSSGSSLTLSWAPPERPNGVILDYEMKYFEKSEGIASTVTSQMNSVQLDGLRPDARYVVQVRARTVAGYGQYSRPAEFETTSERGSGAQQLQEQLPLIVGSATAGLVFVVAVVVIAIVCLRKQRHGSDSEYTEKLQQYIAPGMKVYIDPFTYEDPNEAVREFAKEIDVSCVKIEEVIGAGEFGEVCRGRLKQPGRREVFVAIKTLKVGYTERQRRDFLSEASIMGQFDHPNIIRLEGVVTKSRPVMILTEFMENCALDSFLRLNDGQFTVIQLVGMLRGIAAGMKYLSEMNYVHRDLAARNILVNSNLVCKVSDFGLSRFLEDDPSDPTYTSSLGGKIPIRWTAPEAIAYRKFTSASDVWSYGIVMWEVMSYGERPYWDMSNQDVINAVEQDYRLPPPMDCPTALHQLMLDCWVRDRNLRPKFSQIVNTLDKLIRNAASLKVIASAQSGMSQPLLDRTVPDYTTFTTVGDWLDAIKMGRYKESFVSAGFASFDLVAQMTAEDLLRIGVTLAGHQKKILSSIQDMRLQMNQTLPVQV
Chain of Tyrosine-protein kinase Blk (Homo sapiens) (P51451 2-505 limits assumed): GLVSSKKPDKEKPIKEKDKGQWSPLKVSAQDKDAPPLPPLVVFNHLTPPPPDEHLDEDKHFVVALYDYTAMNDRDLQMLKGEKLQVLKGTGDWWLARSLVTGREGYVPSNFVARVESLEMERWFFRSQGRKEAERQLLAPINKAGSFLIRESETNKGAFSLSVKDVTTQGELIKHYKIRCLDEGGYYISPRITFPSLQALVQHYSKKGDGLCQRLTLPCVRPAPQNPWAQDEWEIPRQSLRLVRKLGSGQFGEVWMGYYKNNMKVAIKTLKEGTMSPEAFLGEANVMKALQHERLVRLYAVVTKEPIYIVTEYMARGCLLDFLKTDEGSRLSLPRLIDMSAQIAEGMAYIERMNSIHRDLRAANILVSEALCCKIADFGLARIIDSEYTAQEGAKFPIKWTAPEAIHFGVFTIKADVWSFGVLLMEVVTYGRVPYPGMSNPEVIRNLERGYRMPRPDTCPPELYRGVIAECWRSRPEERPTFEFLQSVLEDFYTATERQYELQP
Chain of Mitogen-activated protein kinase kinase kinase kinase 2 (Homo sapiens) (Q12851 whole entry): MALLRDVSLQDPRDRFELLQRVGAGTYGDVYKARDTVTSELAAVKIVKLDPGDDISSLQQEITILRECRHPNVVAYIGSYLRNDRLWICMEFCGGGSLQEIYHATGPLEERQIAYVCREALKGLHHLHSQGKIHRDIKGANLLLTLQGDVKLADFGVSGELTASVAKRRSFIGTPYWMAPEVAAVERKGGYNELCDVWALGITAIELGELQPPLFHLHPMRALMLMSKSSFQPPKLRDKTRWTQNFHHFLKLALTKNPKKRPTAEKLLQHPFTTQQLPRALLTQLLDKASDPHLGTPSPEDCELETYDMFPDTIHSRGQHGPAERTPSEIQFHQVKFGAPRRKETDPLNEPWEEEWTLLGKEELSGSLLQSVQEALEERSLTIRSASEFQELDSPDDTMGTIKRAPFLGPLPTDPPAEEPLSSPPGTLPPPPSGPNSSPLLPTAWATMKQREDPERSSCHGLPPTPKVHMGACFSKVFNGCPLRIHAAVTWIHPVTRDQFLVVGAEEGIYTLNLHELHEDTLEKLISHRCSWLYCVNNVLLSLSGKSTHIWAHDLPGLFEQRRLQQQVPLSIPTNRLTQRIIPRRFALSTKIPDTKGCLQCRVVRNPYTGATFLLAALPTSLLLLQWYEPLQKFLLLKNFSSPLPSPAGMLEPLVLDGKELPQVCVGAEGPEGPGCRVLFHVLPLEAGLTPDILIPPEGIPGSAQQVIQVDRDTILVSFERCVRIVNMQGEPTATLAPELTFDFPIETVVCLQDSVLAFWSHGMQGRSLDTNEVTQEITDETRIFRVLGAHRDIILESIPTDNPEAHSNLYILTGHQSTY
Chain of Casein kinase I isoform alpha (Homo sapiens) (P48729 whole entry, looked up, canonical isoform): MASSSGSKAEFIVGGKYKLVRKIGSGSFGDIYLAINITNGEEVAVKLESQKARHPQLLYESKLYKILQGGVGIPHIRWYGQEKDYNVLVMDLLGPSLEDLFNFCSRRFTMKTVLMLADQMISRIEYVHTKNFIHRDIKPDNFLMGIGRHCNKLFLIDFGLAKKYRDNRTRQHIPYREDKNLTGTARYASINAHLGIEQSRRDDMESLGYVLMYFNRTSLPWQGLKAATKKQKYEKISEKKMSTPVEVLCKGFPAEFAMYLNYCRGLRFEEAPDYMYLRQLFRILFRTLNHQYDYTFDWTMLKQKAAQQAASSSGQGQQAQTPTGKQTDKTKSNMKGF

COc1ccccc1-n1c(-c2cc(O)ccc2C)cn2c3c(=O)[nH]c(=O)n(C)c3nc12
Activity [1]: 94% | IC50 [2]: 4.5 nM | Activity [3]: 84% | IC50 [4]: 1.1 nM | IC50 [5]: 3 nM | Activity [6]: 75% | Activity [7]: 53% | IC50 [8]: 15 nM | IC50 [9]: 1.2 nM | Activity [10]: 93% | Activity [11]: 111% | Activity [12]: 0.6% | IC50 [13]: 1120 nM

COc1ccccc1-n1c(-c2ccccc2C)cn2c3c(=O)[nH]c(=O)n(C)c3nc12
Activity [14]: 91% | Activity [15]: 94% | Activity [16]: 97% | Activity [17]: 110% | Activity [18]: 91% | Activity [19]: 109% | Activity [20]: 97% | Activity [21]: 81% | Activity [22]: 106% | Activity [23]: 85% | Activity [24]: 95% | Activity [25]: 93% | Activity [26]: 106% | Activity [27]: 96% | Activity [28]: 104%
